Only some compounds are listed: those with a hit (about 3.7% of all), similar ones and a draw of the others.
KCNK9 inh – blocks the human KCNK9 two-pore domain potassium channel; Q9NPC2; HEK293 KCNK9, FluxOR thallium flux fluorescence; active compounds read low; B-score at 10 µM; 310,000 compounds, 1.2% hits;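 active = ratio B-score over 3 SD below the library mean, with starting fluorescence within 5 SD of its mean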;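 note: negative B-score means less thallium flux so channel inhibition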
KCNQ1 pot – human KCNQ1 channel potentiation or activation; AID 2648; 310,000 compounds, 0.35% hits; B-score at 10 µM; CHO-K1 KCNQ1, thallium flux FluxOR fluorescence; active compounds read high;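 active = fluorescence ratio B-score, a plate-corrected score, at least three library SD, with initial intensity B-score within 5 SD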
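Test system: CHO-K1 cells stably expressing KCNQ1 / Medium: assay buffer / Also added: depolarizing K+/Tl+ stimulus, K2SO4 and Tl2SO4 each 12.5 mM in 5x stock / Incubation: 90 min dye loading and 20 min compound exposure, both at room temperature / Signal: thallium influx via FluxOR fluorescence, kinetic imaging / Evaluation: B score of baseline-normalized fluorescence ratio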
hERG rescue – shields human hERG channel from block by proarrhythmic agents | AID 1511 | Q12809 | 310,000 compounds, 0.51% hits | activation (rescue from dofetilide block), less the hit threshold, % at 10 µM | CHO-hERG, FluxOR thallium flux, dofetilide IC70 present;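 active = activation above the mean of controls blocked by dofetilide plus 5 SD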;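 note: thallium influx through hERG after potassium depolarization seen as dye fluorescence rise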
KCNQ1 block – inhibitors of human KCNQ1 potassium channel; CHO-K1 KCNQ1, FluxOR thallium flux fluorescence; active compounds read high; 310,000 compounds, 1.3% hits; P51787; B-score at 10 µM;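 active = compounds whose thallium flux B-score, printed positive for inhibition, exceeds three library SD while starting fluorescence stays within three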;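 note: channel opened by potassium depolarization with thallium stimulus after 20 min compound exposure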
KCNK3 inh – human KCNK3 channel inhibition, primary screen. AID 602410. O14649. 340,000 compounds, 0.84% hits. CHO-KCNK3 thallium flux, FluxOR fluorescence; active compounds read low. B-score at 10 µM;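 active = B-score under library mean minus 4 SD, starting fluorescence ratio at most library mean plus 5 SD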;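 note: more negative B-score means stronger inhibition of thallium flux through KCNK3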
Kir21 inh – blocks the mouse Kir2.1 inward-rectifier potassium channel; HEK293-Kir2.1, FluxOR thallium flux fluorescence; active compounds read low; 310,000 compounds, 0.85% hits; B-score at 10 µM;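 active = fluorescence ratio B-score at or below minus 3 SD of library scores, with starting-brightness B-score within 2 SD, cut at about -4.2 in these data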;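 note: channel flux triggered by added potassium and thallium sulfate stimulus; B-score of peak minus minimum fluorescence over baseline after thallium stimulus; more negative B-score means stronger Kir2.1 block with less thallium influx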
Target sequence (P35561 whole entry, looked up): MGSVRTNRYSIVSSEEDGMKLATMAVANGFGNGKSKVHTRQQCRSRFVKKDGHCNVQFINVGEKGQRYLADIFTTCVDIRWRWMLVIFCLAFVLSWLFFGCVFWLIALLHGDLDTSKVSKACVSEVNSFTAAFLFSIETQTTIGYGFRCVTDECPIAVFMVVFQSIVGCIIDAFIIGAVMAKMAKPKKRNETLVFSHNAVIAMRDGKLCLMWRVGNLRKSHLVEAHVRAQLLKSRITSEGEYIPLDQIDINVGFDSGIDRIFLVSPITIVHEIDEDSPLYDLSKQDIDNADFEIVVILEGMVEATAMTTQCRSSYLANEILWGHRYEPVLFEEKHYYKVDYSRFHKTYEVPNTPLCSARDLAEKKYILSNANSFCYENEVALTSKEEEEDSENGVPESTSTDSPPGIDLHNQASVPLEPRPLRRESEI
KCNK9 block conf – human KCNK9 inhibitor confirmation; shares compounds with KCNK9 inh; HEK293 KCNK9 cells, FluxOR thallium flux fluorescence; inhibition, % at 10 µM; 4,900 compounds, 43% hits; AID 492992;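 active = thallium signal inhibited by more than 5 SD of the compound-free buffer control wells, on both duplicate plates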;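 note: 0% = assay buffer control wells without compound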
Kir2-1 spec – mouse Kir2.1 off-target activity of KCNK9 modulators; shares compounds with KCNK9 inh; Kir2.1 cells, FluxOR thallium flux fluorescence; inhibition, % at 10 µM; 4,900 compounds, 4% hits; AID 492993;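 active = thallium signal drop more than 5 SD beyond the mean of the no-compound control wells, seen in both duplicate plates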;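 note: signal is fluorescence rise after thallium addition divided by baseline fluorescence; plate controls were assay buffer only for no effect and full block by chlorpromazine control for full effect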
KCNK9 uninduced – second check of KCNK9 modulator effects in non-induced HEK293 cells | shares compounds with KCNK9 inh | FluxOR thallium flux | inhibition, % at 10 µM | 4,900 compounds, 40% hits;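 active = thallium signal drop beyond 5 SD of the untreated control mean, on both duplicate plates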;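 note: plate controls were buffer only IC0 wells for no effect and SID17386958 at its maximal inhibitory level for full effect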
The depositor's hits bear a star; i = inactive; . = no result given.

SMILES	KCNK9 inh	KCNQ1 pot	hERG rescue	KCNQ1 block	KCNK3 inh	Kir21 inh	KCNK9 block conf	Kir2-1 spec	KCNK9 uninduced
COc1cc(C2=NOC(C(=O)NCc3cccnc3)C2)cc(OC)c1OC (centres undefined)	-8.64*	i	-1.9	i	i	-0.17	26.5%*	i	i
COC(=O)c1ccccc1NC(=O)C1CCCN(S(=O)(=O)c2ccccc2)C1 (centres undefined)	i	i	-8.5	i	i	-0.4	i	i	i
O=C(COc1ccc(Cl)cc1Cl)N1CCCN(C(=O)COc2ccc(Cl)cc2Cl)CC1	-11.3*	i	-14.6	i	i	1.31	36.5%*	i	i
O=C(Nc1ccc(S(=O)(=O)Nc2cnc3ccccc3n2)cc1)c1ccc(Cl)cc1Cl	i	i	-4.2	i	i	1.33	.	.	.
COc1ccccc1-c1nc(C#N)c(N2CCN(c3cccc(Cl)c3)CC2)o1	-8.58*	i	-13.4	i	i	-1.79	47.5%*	i	i
Nc1nc(C2CCOCC2)cs1	i	i	-9.6	i	i	-0.08	.	.	.
CC(C)N(Cc1nc(-c2ccccc2)no1)C(=O)CN1C(=O)c2ccccc2C1=O	i	i	-4.5	i	i	-1.03	.	.	.
Cc1ncc(CO)c(/C=N/NC(=O)c2ccc(O)cc2)c1O	i	i	-6.9	i	i	-1.1	.	.	.
CCOC(=O)c1cccc(COC(=O)c2cccc(-c3nnc(-c4ccccc4)o3)c2)c1	-19.1*	i	-17.5	i	i	-0.08	68.5%*	i	24.0%*
CCCOc1ccc(-c2nnn(CC(=O)Nc3cccc(C(=O)OC)c3)n2)cc1	i	i	-2.8	i	i	-1.61	.	.	.
COc1ccc(CN(C)CC(=O)Nc2ccccc2C(=O)NC2CC2)cc1F	.	.	.	.	i	.	.	.	.
Cc1ccc(OCCOC(=O)C2CCN(S(=O)(=O)c3ccc(C)c(C)c3)CC2)cc1	i	i	-7.3	i	i	-1.39	i	i	i
FCCCOc1ccc(/C=N/OCc2ccc(Cl)cc2Cl)cc1	i	i	-3.2	i	i	-0.85	i	i	i
Cn1c(C(=O)Nc2ccc3c(c2)OCCO3)cc2sccc21	i	i	-10.4	i	i	-2.33	.	.	.
C(=N/Nc1nc(-c2ccccc2)cc(-c2ccccc2)n1)/c1cccnc1	i	i	-11.5	i	i	0.69	i	i	i
CN1CCN(S(=O)(=O)c2cccs2)CC1	i	i	-9.4	i	i	1.65	.	.	.
Clc1ccc(CO/N=C/c2c(-c3ccccc3)nc3n2CCS3)c(Cl)c1	-9.74*	i	-14.7	i	i	-0.56	i	i	28.5%*
COc1ccc(N(CC(=O)N2CCN(c3ccccc3)CC2)S(=O)(=O)c2ccc(C)cc2)cc1	i	i	-9.4	i	i	-0.3	.	.	.
O=C(Cn1c(=O)c2cccn2c2cccnc21)N1CCN(c2ccccc2F)CC1	i	i	-6.5	i	i	0.5	.	.	.
CC(C)(C)c1nc(SCC(=O)NCc2cccs2)c2ccccc2n1	i	i	-20.0	i	i	-1.98	.	.	.
Cc1ccc(C)c(N2CCN(C(=O)C3CCCCN3S(=O)(=O)c3ccc(F)cc3)CC2)c1 (centres undefined)	-18.9*	i	-6.0	i	i	-0.1	29.5%*	i	30.0%*
Cn1cnnc1SCC(=O)Nc1ncc(C(F)(F)F)cc1Cl	i	i	-4.0	i	i	-1.15	.	.	.
CCOC(=O)C1=C(C)N=c2s/c(=C\c3ccc(OCC(=O)O)cc3)c(=O)n2C1c1ccccc1 (centres undefined)	i	i	-10.9	i	i	1.9	i	i	i
CSc1ccccc1OCc1cc(C(=O)N(C)Cc2ccc(C)o2)no1	i	i	-10.3	i	i	-1.11	i	i	i
O=C(c1sc2ccccc2c1Cl)N1CCN(c2ccc(F)cc2)CC1	i	i	-0.6	i	i	0.4	i	i	i
SMILES	KCNK9 inh	KCNQ1 pot	hERG rescue	KCNQ1 block	KCNK3 inh	Kir21 inh	KCNK9 block conf	Kir2-1 spec	KCNK9 uninduced
COCC1CCN(C(=O)c2cc(COc3ccc(-n4cncn4)cc3)on2)C1 (centres undefined)	i	i	-14.2	i	i	0.14	.	.	.
CCOC(=O)c1[nH]c(C)c(C(=O)N2CCN(c3ccc(OC)cc3)CC2)c1C	i	i	-5.8	i	i	-0.71	.	.	.
COc1ccccc1Oc1ccc(N/C=C/C(=O)c2ccc(C)o2)cc1	i	i	-3.7	i	i	-0.86	i	i	i
COc1cc(NC(=O)C2CCCN(S(=O)(=O)c3cccc4nsnc34)C2)cc(OC)c1 (centres undefined)	i	i	-7.7	i	i	0.27	i	i	i
CCC(C)(C)n1nnnc1C(c1ccncc1)N1CCN(c2cccc(OC)c2)CC1 (centres undefined)	i	i	-5.4	i	i	0.08	.	.	.
C=CCOc1ccccc1CN1CCC(Cc2ccccc2)CC1	i	i	-5.0	i	i	-4.27*	i	i	i
COc1ccc(Oc2nc(C)cc(C)c2S(C)(=O)=O)cc1	i	i	-9.6	i	i	0.04	.	.	.
CCCCNC(=O)c1onc(CSc2ccc(F)cc2)c1C(=O)NCCCC	i	i	-11.4	i	i	2.27	i	i	i
Cc1ccsc1C(=O)N1CCCC(CCC(=O)N2CCN(c3ccccn3)CC2)C1 (centres undefined)	i	i	-1.4	i	i	-0.91	.	.	.
Cc1cccc(C(=O)Nc2ccccc2C(=O)OCC(=O)Nc2ccc(C#N)cc2)c1	-9.3*	i	-15.4	i	i	-0.62	32.0%*	i	28.0%*
CCOc1ccc(NC(=O)C23CC4CC(C2)CC(c2ccccc2)(C4)C3)cc1	i	i	-2.6	i	i	-0.99	i	i	i
COc1cc(C)ccc1OCCOCCOc1c(C)cc(C)cc1Br	i	i	-10.9	i	i	0.01	i	i	i
Cc1ccc(-c2nc3ccccc3o2)cc1NC(=O)c1ccc2c(c1)OCO2	i	i	-13.7	i	i	-0.35	.	.	.
Cc1ccc(O)c(C(=O)CC(=O)c2ccc(C(C)(C)C)cc2)c1	i	i	-7.2	i	i	0.24	i	i	i
COc1cccc(NC(=O)N(CCCN2CCOCC2)C(C)c2cc3cccc(OC)c3o2)c1 (centres undefined)	-8.27*	i	-2.2	i	i	-0.04	40.0%*	i	31.0%*

Source: PubChem
